Measurements as given in ChEMBL document CHEMBL1781874, “Cytotoxic triterpenoids from the stems of Microtropis japonica” (J Nat Prod, 2009).
In brackets after ≈: the same amount, converted by molar mass. Activity calls are given as the source filed them. No cut-off for these calls is given here.

Assays:
HL-60 [1] = test: Cytotoxicity against human HL60 cells after 24 hrs by MTT assay; type: functional, cell-based; conditions: HL-60, 24 h
Outline: (§1)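 MTT viability read-out on human cancer cell lines (Ca9-22 gingival, HL60 leukemia, HepG2 hepatoma), run to a previously published protocol.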

HepG2 = test: Cytotoxicity against human HepG2 cells after 24 hrs by MTT assay; type: functional, cell-based; conditions: HepG2, 24 h; outline: as §1
HL-60 [2] = test: Induction of apoptosis in human HL60 cells assessed as increase in Bax expression by Western blotting analysis; type: functional, cell-based
Outline: (§2)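 Cells lysed for 30 min in RIPA buffer (PBS, 1% NP-40, 0.5% deoxycholate, 0.1% SDS, 1 mM orthovanadate, 100 μg/mL PMSF, 30 μg/mL aprotinin), then spun at 20000g for 30 min. Supernatant protein quantified by Bio-Rad assay. Equal protein run on 7.5, 10 or 12% SDS-PAGE, transferred to PVDF, blocked 1 h in 5% nonfat milk in TBST.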

[3] = target: Histone deacetylase 5 (Homo sapiens) (UniProt Q9UQL6); test: Inhibition of HDAC5 in human HL60 cells at 5 to 20 ug/ml after 24 hrs by Western blotting analysis; type: cell-based; conditions: HL-60; outline: as §2
Histone deacetylase 5 (Homo sapiens), sequence (Q9UQL6 whole entry): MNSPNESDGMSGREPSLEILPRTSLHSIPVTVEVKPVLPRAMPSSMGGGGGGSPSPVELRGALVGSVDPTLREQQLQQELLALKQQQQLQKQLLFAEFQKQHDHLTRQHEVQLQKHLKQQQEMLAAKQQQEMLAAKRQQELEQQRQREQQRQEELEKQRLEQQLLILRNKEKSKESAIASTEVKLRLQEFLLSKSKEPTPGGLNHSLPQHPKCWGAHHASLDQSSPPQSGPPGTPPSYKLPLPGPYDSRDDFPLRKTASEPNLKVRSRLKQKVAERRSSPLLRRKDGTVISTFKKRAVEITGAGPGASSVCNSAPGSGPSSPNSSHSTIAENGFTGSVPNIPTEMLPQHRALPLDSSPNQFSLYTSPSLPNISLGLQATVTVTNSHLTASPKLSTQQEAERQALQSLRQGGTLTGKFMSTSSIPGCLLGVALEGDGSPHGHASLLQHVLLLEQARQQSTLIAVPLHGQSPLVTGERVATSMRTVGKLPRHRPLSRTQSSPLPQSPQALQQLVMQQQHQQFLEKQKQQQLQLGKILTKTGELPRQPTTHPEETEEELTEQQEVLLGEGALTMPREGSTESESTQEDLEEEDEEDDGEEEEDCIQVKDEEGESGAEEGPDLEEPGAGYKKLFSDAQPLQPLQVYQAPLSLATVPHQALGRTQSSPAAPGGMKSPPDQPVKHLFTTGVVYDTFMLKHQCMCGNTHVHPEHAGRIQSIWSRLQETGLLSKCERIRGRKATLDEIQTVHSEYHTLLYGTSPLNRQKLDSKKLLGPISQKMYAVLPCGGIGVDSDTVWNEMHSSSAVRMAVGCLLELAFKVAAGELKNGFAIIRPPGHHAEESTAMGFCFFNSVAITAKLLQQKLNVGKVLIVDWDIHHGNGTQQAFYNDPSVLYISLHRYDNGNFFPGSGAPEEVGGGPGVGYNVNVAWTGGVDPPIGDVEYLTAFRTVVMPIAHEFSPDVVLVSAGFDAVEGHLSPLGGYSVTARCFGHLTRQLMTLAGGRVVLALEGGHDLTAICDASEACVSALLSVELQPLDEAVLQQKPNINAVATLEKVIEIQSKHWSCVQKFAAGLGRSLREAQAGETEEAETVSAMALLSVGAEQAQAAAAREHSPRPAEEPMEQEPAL

[4] = target: T1, Protein deacetylase HDAC6 (Homo sapiens) (UniProt Q9UBN7); test: Inhibition of HDAC6 in human HL60 cells at 5 to 20 ug/ml after 24 hrs by Western blotting analysis; type: cell-based; conditions: HL-60; outline: as §2
T1 sequence (whole entry): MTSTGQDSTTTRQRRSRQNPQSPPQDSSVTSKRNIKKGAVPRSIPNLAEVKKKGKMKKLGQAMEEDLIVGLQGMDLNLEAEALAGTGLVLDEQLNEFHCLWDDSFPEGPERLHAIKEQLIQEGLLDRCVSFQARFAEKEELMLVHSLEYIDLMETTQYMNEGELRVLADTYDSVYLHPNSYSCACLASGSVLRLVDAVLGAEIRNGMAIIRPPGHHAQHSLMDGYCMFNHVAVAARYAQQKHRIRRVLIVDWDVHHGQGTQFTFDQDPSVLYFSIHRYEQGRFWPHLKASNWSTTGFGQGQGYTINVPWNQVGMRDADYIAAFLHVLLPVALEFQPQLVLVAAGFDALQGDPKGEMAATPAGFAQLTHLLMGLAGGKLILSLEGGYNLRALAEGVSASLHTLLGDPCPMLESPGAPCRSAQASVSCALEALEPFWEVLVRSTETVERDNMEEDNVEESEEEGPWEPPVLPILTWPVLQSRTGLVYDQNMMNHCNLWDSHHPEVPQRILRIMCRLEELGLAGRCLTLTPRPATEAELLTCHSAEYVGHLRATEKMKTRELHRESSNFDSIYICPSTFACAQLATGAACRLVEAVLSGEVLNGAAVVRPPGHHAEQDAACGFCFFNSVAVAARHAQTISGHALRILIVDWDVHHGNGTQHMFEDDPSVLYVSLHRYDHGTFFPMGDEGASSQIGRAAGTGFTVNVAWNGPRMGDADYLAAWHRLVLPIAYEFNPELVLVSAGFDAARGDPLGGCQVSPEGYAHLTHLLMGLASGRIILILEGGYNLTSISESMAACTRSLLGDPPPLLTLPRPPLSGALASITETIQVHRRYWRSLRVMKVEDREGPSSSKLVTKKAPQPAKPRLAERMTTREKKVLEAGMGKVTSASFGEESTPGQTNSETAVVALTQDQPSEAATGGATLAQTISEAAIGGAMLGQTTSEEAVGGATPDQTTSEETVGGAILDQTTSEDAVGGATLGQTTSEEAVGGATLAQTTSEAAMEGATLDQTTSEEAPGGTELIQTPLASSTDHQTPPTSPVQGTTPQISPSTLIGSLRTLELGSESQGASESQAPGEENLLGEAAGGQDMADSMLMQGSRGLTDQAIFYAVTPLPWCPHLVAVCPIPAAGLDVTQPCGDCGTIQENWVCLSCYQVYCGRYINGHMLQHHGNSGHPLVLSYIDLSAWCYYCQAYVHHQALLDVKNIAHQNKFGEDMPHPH

HL-60 [5] = test: Induction of apoptosis in human HL60 cells assessed as PARP cleavage by Western blotting analysis; type: functional, cell-based; outline: as §2
[6] = target: Histone deacetylase 4 (Homo sapiens) (UniProt P56524); test: Inhibition of HDAC4 in human HL60 cells at 5 to 20 ug/ml after 24 hrs by Western blotting analysis; type: cell-based; conditions: HL-60; outline: as §2
Histone deacetylase 4 (Homo sapiens), sequence (P56524 whole entry): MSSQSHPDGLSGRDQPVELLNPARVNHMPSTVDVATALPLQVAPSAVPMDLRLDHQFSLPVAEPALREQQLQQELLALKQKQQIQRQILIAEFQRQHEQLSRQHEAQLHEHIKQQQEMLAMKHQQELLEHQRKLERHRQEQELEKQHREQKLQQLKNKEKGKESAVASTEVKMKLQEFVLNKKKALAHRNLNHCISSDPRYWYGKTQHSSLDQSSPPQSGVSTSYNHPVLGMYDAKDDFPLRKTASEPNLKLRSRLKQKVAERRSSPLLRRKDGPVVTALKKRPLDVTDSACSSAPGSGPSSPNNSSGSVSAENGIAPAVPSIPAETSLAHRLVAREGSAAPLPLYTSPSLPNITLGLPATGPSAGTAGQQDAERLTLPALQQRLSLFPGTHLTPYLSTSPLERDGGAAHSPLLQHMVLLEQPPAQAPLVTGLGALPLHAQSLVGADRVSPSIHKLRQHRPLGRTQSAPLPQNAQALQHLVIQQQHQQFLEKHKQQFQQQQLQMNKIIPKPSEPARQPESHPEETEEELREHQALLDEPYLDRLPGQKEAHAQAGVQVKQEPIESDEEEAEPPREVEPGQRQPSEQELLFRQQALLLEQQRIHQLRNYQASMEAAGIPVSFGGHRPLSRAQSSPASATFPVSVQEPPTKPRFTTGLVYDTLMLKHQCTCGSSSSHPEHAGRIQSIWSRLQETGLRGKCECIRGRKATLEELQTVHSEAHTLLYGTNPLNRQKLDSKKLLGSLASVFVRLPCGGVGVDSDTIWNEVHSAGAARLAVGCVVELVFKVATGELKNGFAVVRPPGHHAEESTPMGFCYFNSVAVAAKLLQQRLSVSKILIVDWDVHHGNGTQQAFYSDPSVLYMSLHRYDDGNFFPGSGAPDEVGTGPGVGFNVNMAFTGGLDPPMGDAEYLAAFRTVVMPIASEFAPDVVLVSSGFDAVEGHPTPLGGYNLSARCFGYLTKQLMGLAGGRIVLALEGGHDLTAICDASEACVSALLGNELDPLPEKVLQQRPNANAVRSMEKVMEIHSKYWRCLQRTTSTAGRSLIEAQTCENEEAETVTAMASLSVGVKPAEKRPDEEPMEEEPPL

HL-60 [7] = test: Effect on Bcl2 expression in human HL60 cells by Western blotting analysis; type: functional, cell-based; outline: as §2
Ca9-22 = test: Cytotoxicity against human Ca9-22 cells after 24 hrs by MTT assay; type: functional, cell-based; conditions: Ca9-22, 24 h; outline: as §1
[8] = target: Histone deacetylase 1 (Homo sapiens) (UniProt Q13547); test: Inhibition of HDAC1 in human HL60 cells at 5 to 20 ug/ml after 24 hrs by Western blotting analysis; type: cell-based; conditions: HL-60; outline: as §2
Histone deacetylase 1 (Homo sapiens), sequence (Q13547 whole entry): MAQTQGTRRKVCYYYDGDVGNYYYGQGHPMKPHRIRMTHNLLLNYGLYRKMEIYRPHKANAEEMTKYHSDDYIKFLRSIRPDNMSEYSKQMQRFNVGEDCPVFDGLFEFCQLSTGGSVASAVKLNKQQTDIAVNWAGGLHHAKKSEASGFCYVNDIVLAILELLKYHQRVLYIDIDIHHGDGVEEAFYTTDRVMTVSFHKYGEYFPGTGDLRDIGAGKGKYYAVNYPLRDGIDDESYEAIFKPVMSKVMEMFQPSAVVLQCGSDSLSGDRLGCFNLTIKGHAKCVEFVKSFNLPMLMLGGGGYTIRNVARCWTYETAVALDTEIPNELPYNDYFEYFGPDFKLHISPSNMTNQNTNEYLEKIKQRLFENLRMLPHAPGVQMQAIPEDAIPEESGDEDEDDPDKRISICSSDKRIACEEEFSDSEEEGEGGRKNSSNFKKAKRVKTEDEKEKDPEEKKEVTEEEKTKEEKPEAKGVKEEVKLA

[9] = target: Histone deacetylase 3 (Homo sapiens) (UniProt O15379); test: Inhibition of HDAC3 in human HL60 cells at 5 to 20 ug/ml after 24 hrs by Western blotting analysis; type: cell-based; conditions: HL-60; outline: as §2
Histone deacetylase 3 (Homo sapiens), sequence (O15379 whole entry): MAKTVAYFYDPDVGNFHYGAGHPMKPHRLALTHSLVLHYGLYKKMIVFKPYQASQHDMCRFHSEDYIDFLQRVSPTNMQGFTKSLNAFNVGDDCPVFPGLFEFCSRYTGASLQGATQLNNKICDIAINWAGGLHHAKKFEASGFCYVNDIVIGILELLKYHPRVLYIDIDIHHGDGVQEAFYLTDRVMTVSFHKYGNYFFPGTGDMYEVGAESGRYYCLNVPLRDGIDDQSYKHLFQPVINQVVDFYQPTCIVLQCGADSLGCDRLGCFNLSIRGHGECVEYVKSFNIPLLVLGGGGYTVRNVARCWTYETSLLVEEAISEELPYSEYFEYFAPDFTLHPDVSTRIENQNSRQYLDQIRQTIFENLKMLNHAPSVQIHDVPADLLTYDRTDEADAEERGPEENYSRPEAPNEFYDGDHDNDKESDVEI

[10] = target: Histone deacetylase (Homo sapiens) (UniProt Q13547+O15379+Q9UBN7+Q92769+Q9UQL6+Q8WUI4+Q9BY41+Q96DB2+P56524+Q9UKV0+Q969S8); conditions: HL-60, at 20 µg/mL

inhibition [3] | inhibition [4] | inhibition [6] | inhibition [8] | inhibition [9] | inhibition [10] | Structure (SMILES) | IC50 (HL-60 [1]) | IC50 (HepG2) | Activity (HL-60 [2]) | Activity (HL-60 [5]) | Activity (HL-60 [7]) | IC50 (Ca9-22)
 |  |  |  |  |  | CO[C@@H]1C(O)=C2[C@@H]3[C@@H](C)[C@H](C)CC[C@]3(C)CC[C@@]2(C)[C@]2(C)CC[C@@H]3[C@](C)(CCC(=O)[C@@]3(C)CO)[C@@H]12 | 5.1 µg/mL (≈ 10.5 µM) | 7.7 µg/mL (≈ 15.8 µM) |  |  |  | 
Active | Active | Active | Active | Active | Active | C[C@H]1[C@H](C)CC[C@]2(C(=O)O)CC[C@]3(C)C(=CC[C@@H]4[C@@]5(C)CC[C@H](O)C(C)(C)[C@@H]5CC[C@]43C)[C@H]12 [URSOLIC ACID] | 8.7 µg/mL (≈ 19 µM) |  | Active | Active | inactive | 5.9 µg/mL (≈ 12.9 µM)
